Results published in ChEMBL document CHEMBL1123835, “Synthesis and biological properties of actinomycin D chromophoric analogues substituted at the 7-carbon with aziridine and aminopropoxy functions” (1987).
In brackets after ≈: the same amount, converted by molar mass. *1 amine or outer side, *2 acyl side, *3 side chain or, on linkers, in order; H or OH if unused. Where a SMILES comes first, the peptide text is derived from it. Bridges are numbered along the chain shown (N, C = ends). Roman numbers before positions name the chains, in order. [ ]: non-standard residue; d: D form. Actinocin(1to9) = Cc1c2oc3c(C)ccc(C(=O)[*:2])c3nc-2c(C(=O)[*:1])c(N)c1=O; NMeV = CN[C@H](C(=O)O)C(C)C; Sar = CNCC(=O)O

How the values were obtained:
B16 = assay: compound was evaluated in vitro for growth inhibition of B16 (Murine melanoma cell line) cell; assay type: functional; details: Mus musculus, read-out: ID50 (the source's name)
In short: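 Murine B16 melanoma cells were grown as a monolayer culture in log-phase growth. Compounds were dissolved in Me2SO/saline, with under 1% Me2SO in the final growth medium. ID50 (ng/mL) is the concentration giving 50% growth inhibition after 48 h, averaged over three experiments.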

[1] = Compound was evaluated for the elevation in temperature (degrees Centigrade) for thermal denaturation of DNA
CCRF-CEM = assay: In vitro growth inhibition of CCRF-CEM (Human leukemic lymphoblastic) cell; assay type: functional; details: read-out: ID50 (the source's name)
In short: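 Human CCRF-CEM lymphoblastic leukemia cells were grown in continuous spinner (suspension) culture in log phase. Compounds were dissolved in Me2SO/saline, with under 1% Me2SO in the final medium. ID50 (ng/mL) is the concentration giving 50% growth inhibition at 48 h, averaged over three experiments.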

[2] = Compound was evaluated for the elevation in temperature (degrees Celsius) for thermal denaturation of DNA.
In short: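 Calf-thymus DNA at 5.2 × 10^-5 M with drug at 2.5 × 10^-5 M in 0.01 M phosphate buffer (pH 7) with 10^-5 M EDTA. Thermal denaturation curves were recorded on a thermoprogrammed spectrophotometer with a quartz cell. ΔTm = Tm of DNA–drug complex minus Tm of DNA, with melting in the 67-85 °C range.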

| IC50 (B16) | IC50 (CCRF-CEM) | Change in Tm [2] | SMILES | Change in Tm [1] |
| --- | --- | --- | --- | --- |
| > 1 µg/mL | > 0.75 µg/mL | 6.8 | C=CCOc1cc(C(=O)NC2C(=O)N[C@H](C(C)C)C(=O)N3CCC[C@H]3C(=O)N(C)CC(=O)N(C)[C@@H](C(C)C)C(=O)O[C@H]2C)c2nc3c(C(=O)NC4C(=O)N[C@H](C(C)C)C(=O)N5CCC[C@H]5C(=O)N(C)CC(=O)N(C)[C@@H](C(C)C)C(=O)O[C@H]4C)c(N)c(=O)c(C)c-3oc2c1C (some centres not stated) | – |
| 0.055 µg/mL (≈ 0.0414 µM) | 0.06 µg/mL (≈ 0.0452 µM) | 4.8 | Cc1c2oc3c(C)c(OCC(C)N)cc(C(=O)NC4C(=O)N[C@H](C(C)C)C(=O)N5CCC[C@H]5C(=O)N(C)CC(=O)N(C)[C@@H](C(C)C)C(=O)O[C@H]4C)c3nc-2c(C(=O)NC2C(=O)N[C@H](C(C)C)C(=O)N3CCC[C@H]3C(=O)N(C)CC(=O)N(C)[C@@H](C(C)C)C(=O)O[C@H]2C)c(N)c1=O (some centres not stated) | – |
| 0.0033 µg/mL (≈ 0.00263 µM) | 0.013 µg/mL (≈ 0.0104 µM) | 8 | Cc1c2oc3c(C)ccc(C(=O)N[C@@H]4C(=O)N[C@H](C(C)C)C(=O)N5CCC[C@H]5C(=O)N(C)CC(=O)N(C)[C@@H](C(C)C)C(=O)O[C@@H]4C)c3nc-2c(C(=O)N[C@@H]2C(=O)N[C@H](C(C)C)C(=O)N3CCC[C@H]3C(=O)N(C)CC(=O)N(C)[C@@H](C(C)C)C(=O)O[C@@H]2C)c(N)c1=O [DACTINOMYCIN] (I: T[dV]P[Sar][NMeV] / II: T[dV]P[Sar][NMeV]; ester I:1-I:C, II:1-II:C; linker I:N-II:N via Actinocin(1to9)) | – |

| SMILES | IC50 (B16) | IC50 (CCRF-CEM) | Change in Tm [2] | Change in Tm [1] |
| --- | --- | --- | --- | --- |
| Cc1c2oc3c(C)c(OCC4CN4)cc(C(=O)NC4C(=O)N[C@H](C(C)C)C(=O)N5CCC[C@H]5C(=O)N(C)CC(=O)N(C)[C@@H](C(C)C)C(=O)O[C@H]4C)c3nc-2c(C(=O)NC2C(=O)N[C@H](C(C)C)C(=O)N3CCC[C@H]3C(=O)N(C)CC(=O)N(C)[C@@H](C(C)C)C(=O)O[C@H]2C)c(N)c1=O (some centres not stated) | 0.11 µg/mL (≈ 0.0829 µM) | 0.076 µg/mL (≈ 0.0573 µM) | – | 2.8 |
